Tests used:
[1] = target: Gonadotropin-releasing hormone receptor (Homo sapiens, UniProt P30968, D293K); test: Displacement of [125I]-His5, D-Tyr6]GnRH from mutant GnRHR, GnRHR D293K
In short: (§1)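 Human GnRH-R (wild type or site-directed point mutant) was transiently expressed in COS-7 cells by electroporation, with cells cultured 36-48 h before membranes were prepared. Membranes (5-20 µg per point) were incubated 2 h at room temperature with 0.3 nM tracer and varying competitor in HEPES pH 7.5, 150 mM NaCl, 0.1% BSA, then filtered and counted.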

[2] = target: Gonadotropin-releasing hormone receptor (Homo sapiens, UniProt P30968, E295A); test: Displacement of [125I]-His5, D-Tyr6]GnRH from mutant GnRHR, GnRHR E295A; in short: as §1
[3] = target: Gonadotropin-releasing hormone receptor (Homo sapiens, UniProt P30968, N305K); test: Displacement of [125I]-His5, D-Tyr6]GnRH from mutant GnRHR, GnRHR N305K; in short: as §1
[4] = target: Gonadotropin-releasing hormone receptor (Homo sapiens, UniProt P30968, F313L); test: Displacement of [125I]-His5, D-Tyr6]GnRH from mutant GnRHR, GnRHR F313L; in short: as §1
[5] = target: Gonadotropin-releasing hormone receptor (Homo sapiens, UniProt P30968, L112K); test: Displacement of [125I]-His5, D-Tyr6]GnRH from mutant GnRHR, GnRHR L112K; in short: as §1
[6] = target: Gonadotropin-releasing hormone receptor (Homo sapiens, UniProt P30968, S118N); test: Displacement of [125I]-His5, D-Tyr6]GnRH from mutant GnRHR, GnRHR S118N
[7] = target: Gonadotropin-releasing hormone receptor (Homo sapiens, UniProt P30968, S203E); test: Displacement of [125I]-His5, D-Tyr6]GnRH from mutant GnRHR, GnRHR S203E
[8] = target: Gonadotropin-releasing hormone receptor (Homo sapiens, UniProt P30968, S203P); test: Displacement of [125I]-His5, D-Tyr6]GnRH from mutant GnRHR, GnRHR S203P
[9] = target: Gonadotropin-releasing hormone receptor (Homo sapiens, UniProt P30968, A50T); test: Displacement of [125I]-His5, D-Tyr6]GnRH from mutant GnRHR, GnRHR A50T; in short: as §1
[10] = target: Gonadotropin-releasing hormone receptor (Homo sapiens, UniProt P30968, E111A); test: Displacement of [125I]-His5, D-Tyr6]GnRH from mutant GnRHR, GnRHR E111A; in short: as §1
[11] = target: Gonadotropin-releasing hormone receptor (Homo sapiens, UniProt P30968, L112A); test: Displacement of [125I]-His5, D-Tyr6]GnRH from mutant GnRHR, GnRHR L112A; in short: as §1
Sequence of Gonadotropin-releasing hormone receptor (Homo sapiens, UniProt P30968, L112A) (P30968 whole entry L112A): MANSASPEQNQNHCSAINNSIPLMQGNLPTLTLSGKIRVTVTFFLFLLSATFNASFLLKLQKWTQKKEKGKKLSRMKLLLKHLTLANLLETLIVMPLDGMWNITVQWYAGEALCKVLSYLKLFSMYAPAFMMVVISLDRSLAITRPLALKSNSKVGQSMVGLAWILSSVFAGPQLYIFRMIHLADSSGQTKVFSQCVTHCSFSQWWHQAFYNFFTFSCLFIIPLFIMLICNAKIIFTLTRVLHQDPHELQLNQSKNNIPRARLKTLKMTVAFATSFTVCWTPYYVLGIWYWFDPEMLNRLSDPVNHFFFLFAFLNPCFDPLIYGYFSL

Sequence of Gonadotropin-releasing hormone receptor (Homo sapiens, UniProt P30968, F313L) (P30968 whole entry F313L): as the sequence (P30968 whole entry L112A) above, with A112L, F313L counted along it
Sequence of Gonadotropin-releasing hormone receptor (Homo sapiens, UniProt P30968, D293K) (P30968 whole entry D293K): as the sequence (P30968 whole entry L112A) above, with A112L, D293K counted along it
Sequence of Gonadotropin-releasing hormone receptor (Homo sapiens, UniProt P30968, E111A) (P30968 whole entry E111A): as the sequence (P30968 whole entry L112A) above, with E111A, A112L counted along it
Sequence of Gonadotropin-releasing hormone receptor (Homo sapiens, UniProt P30968, L112K) (P30968 whole entry L112K): as the sequence (P30968 whole entry L112A) above, with A112K counted along it
Sequence of Gonadotropin-releasing hormone receptor (Homo sapiens, UniProt P30968, E295A) (P30968 whole entry E295A): as the sequence (P30968 whole entry L112A) above, with A112L, E295A counted along it
Sequence of Gonadotropin-releasing hormone receptor (Homo sapiens, UniProt P30968, S118N) (P30968 whole entry S118N): as the sequence (P30968 whole entry L112A) above, with A112L, S118N counted along it
Sequence of Gonadotropin-releasing hormone receptor (Homo sapiens, UniProt P30968, A50T) (P30968 whole entry A50T): as the sequence (P30968 whole entry L112A) above, with A50T, A112L counted along it
Sequence of Gonadotropin-releasing hormone receptor (Homo sapiens, UniProt P30968, S203E) (P30968 whole entry S203E): as the sequence (P30968 whole entry L112A) above, with A112L, S203E counted along it
Sequence of Gonadotropin-releasing hormone receptor (Homo sapiens, UniProt P30968, N305K) (P30968 whole entry N305K): as the sequence (P30968 whole entry L112A) above, with A112L, N305K counted along it
Sequence of Gonadotropin-releasing hormone receptor (Homo sapiens, UniProt P30968, S203P) (P30968 whole entry S203P): as the sequence (P30968 whole entry L112A) above, with A112L, S203P counted along it

## COc1c(C)cc(-c2[nH]c3ccc(C(C)(C)C(=O)N(CC(C)C)CC(C)C)cc3c2[C@H](C)CNCCc2ccccc2)cc1C
[1]
  IC50: 56.1 nM
[2]
  IC50: 11.2 nM
[3]
  IC50: 3.7 nM
[4]
  IC50: 623 nM
[5]
  IC50: 24.2 nM
[6]
  IC50: 63.7 nM
[7]
  IC50: 15.1 nM
[8]
  IC50: 41.4 nM
[9]
  IC50: 17.8 nM
[10]
  IC50: 5.4 nM
[11]
  IC50: 22.4 nM

## CC(C)C[C@H](NC(=O)[C@@H](Cc1ccc(O)cc1)NC(=O)[C@H](Cc1c[nH]cn1)NC(=O)[C@H](CO)NC(=O)[C@H](Cc1c[nH]c2ccccc12)NC(=O)[C@H](Cc1c[nH]cn1)NC(=O)[C@@H]1CCC(=O)N1)C(=O)N[C@@H](CCCN=C(N)N)C(=O)N1CCC[C@H]1C(=O)NCC(N)=O
[1]
  IC50: 4.8 nM
[2]
  IC50: 1.9 nM
[3]
  IC50: 12.4 nM
[4]
  IC50: 5.6 nM
[5]
  IC50: 3.5 nM
[6]
  IC50: 1.1 nM
[7]
  IC50: 2.9 nM
[8]
  IC50: 5.4 nM
[9]
  IC50: 3.6 nM
[10]
  IC50: 4.6 nM
[11]
  IC50: 2.5 nM
